Experimental data collected from several papers.
Observed: cell growth or viability

Compound	cell line	technique	concentration	time	measurement	value
C=CCN1C(=O)C(=Nc2cccc(C)c2)c2ccccc21	B16	MTT		48 h	IC50	28.6 µM
Cc1nc(NC(=O)N2CCC[C@H]2C(N)=O)sc1-c1ccnc(C(C)(C)C(F)(F)F)c1	BT-20	ATP luminescence		5 days	EC50	2.48 µM
Cc1nc(Nc2ncc(C(=O)Nc3c(C)cccc3Cl)s2)cc(N2CC[C@H](O)C2)n1	Z-138	ATP luminescence	10 µM	72 h	inhibition	56%
C[C@H](Nc1ccc2c(c1)OCCn1cc(N3C(=O)OC[C@H]3C(F)F)nc1-2)C(N)=O	BT-20	ATP luminescence		5 days	EC50	0.449 µM
COc1cc([C@@H]2c3cc4c(cc3[C@@H](O[C@@H]3O[C@@H]5CO[C@@H](C)O[C@H]5[C@H](O)[C@H]3O)[C@H]3COC(=O)[C@H]23)OCO4)cc(OC)c1O	Z-138	MTS		72 h	IC50	0.03 µM
O=C(CCc1ccc(Cl)cc1)N1C(=O)C(=Nc2ccc(Cl)cc2Br)c2ccccc21	B16	MTT		48 h	IC50	23.6 µM
CN(C)CCNC(=O)c1ccc(-c2nc3ccc4[nH]ncc4c3c3c2CCCCC3)cc1	G-361			72 h	GI50	> 10 µM
O=c1cc(OCc2cc(-c3ccccn3)no2)c2ccccc2o1	Z-138	MTS		72 h	IC50	> 100 µM
Cc1n[nH]c2ccc3nc(-c4ccc(C(=O)NCCN(C)C)cc4F)c4c(c3c12)CCCCC4	G-361			72 h	GI50	> 10 µM
O=C1C(=Nc2ccc(Cl)cc2Br)c2ccccc2N1Cc1ccc(Br)cc1	B16	MTT		48 h	IC50	1.65 µM
CN(C)CCNC(=O)c1ccc(-c2nc3ccc4[nH]ncc4c3c3c2CCCCC3)c(F)c1	G-361			72 h	GI50	3.55 µM
N#Cc1ccc(-c2cc(COc3cc(=O)oc4ccccc34)on2)cc1	Z-138	MTS		72 h	IC50	> 100 µM
CCc1nc(C(N)=O)c(Nc2ccc(N3CCC(N4CCN(C)CC4)CC3)c(OC)c2)nc1NC1CCOCC1	G-361			72 h	GI50	1.17 µM
Cc1ccc(CN2C(=O)C(=Nc3c(C(C)C)cccc3C(C)C)c3ccccc32)cc1	B16	MTT		48 h	IC50	57.2 µM
